Assay results: PubChem BioAssay AID2764 (Sanford-Burnham Center for Chemical Genomics, 2010)
The other results are listed elsewhere or left out. Values without a mark were called inactive.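 Rule for the calls: active = activation above 40%, taking the highest of four retests; inactive = the rest.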

molecular target: Apelin receptor (Homo sapiens) (UniProt P35414); assay: agonists of human apelin receptor APJ, confirmation, cell-based, single concentration, CHO-K1, beta-arrestin, luminescence (AID 2764); conditions: CHO-K1 APJ PathHunter beta-arrestin, at 20 µM, stronger effect = higher value;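 note: plate controls were DMSO wells for no effect and apelin-13 at 10 nM for full effect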
Sequence (P35414 whole entry, looked up, the tested form may be a part): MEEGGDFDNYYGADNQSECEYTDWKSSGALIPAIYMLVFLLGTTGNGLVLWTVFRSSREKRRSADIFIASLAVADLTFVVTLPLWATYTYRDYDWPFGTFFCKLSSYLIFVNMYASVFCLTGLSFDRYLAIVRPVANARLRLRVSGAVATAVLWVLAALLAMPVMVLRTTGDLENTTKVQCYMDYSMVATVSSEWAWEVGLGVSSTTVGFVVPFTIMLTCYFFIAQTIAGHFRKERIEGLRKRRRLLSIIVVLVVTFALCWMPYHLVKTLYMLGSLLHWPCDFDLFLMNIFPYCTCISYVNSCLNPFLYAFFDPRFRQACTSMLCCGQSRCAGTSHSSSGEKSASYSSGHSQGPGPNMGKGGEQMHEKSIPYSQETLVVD
Outline: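 Benchmarks: Positive control apelin-13 at 10 nM final | Material: CHO-K1 cells with tagged APJ and beta-arrestin | Read-out basis: beta-arrestin recruitment to APJ as % activation | Signal: Chemiluminescence from beta-gal fragment complementation, detection reagent | Timing: Overnight cell seeding, 90 min compound exposure at 25 °C, 60 min detection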

Structure (SMILES) | activation
CCOc1cc2[nH]c(=S)n(CCCN3CCCC3=O)c(=O)c2cc1OCC | 20.1%
CCCc1ccc(OCc2ccc(C(=O)N/N=C/c3cccc([N+](=O)[O-])c3)o2)c(OC)c1 | 19.3%
CC(=O)N1CCCc2cc(S(=O)(=O)N3CCCC(C(=O)N4CCN(c5cccc(Cl)c5)CC4)C3)ccc21 (configuration not stated) | 27.4%
Cc1ccc2nc(-c3ccc(NC(=O)c4cccnc4)cc3)oc2c1 | 18.4%
COc1ccc(C(=O)O/N=C(\N)Cc2ccc(Cl)cc2Cl)cc1OC | 24.9%
O=C(CSc1nc(Nc2ccccc2)nc(N2CCOCC2)n1)Nc1cc(Cl)ccc1O | 15.9%
COc1cc(NC(=O)C2=C(C)OCCS2)c(Cl)cc1C(=O)NCCN1CCN(C)CC1 | 11.7%
CCC(C)(C)C1CCC(=NNC(=O)c2ccc(Br)o2)CC1 (configuration not stated) | 12.3%
CC1=C/C(=N\OS(=O)(=O)c2ccccc2)C=CC1=O | 30.6%
Nc1nc(-c2sc3nc4c(cc3c2N)CCCC4)nc(N2CCOCC2)n1 | 15%
CCCCCCc1cc2cc(-c3nnc(-c4ccccc4)o3)c(=O)oc2cc1O | -0.485%
Cc1ccccc1-n1nnc2c(=O)oc3ccccc3c21 | 7.92%
